According to article PMC5316514 (Clinical cancer research : an official journal of the …, 2016):
“And” between values parts separate entries of the source, which are not always exact repeats. Equal values may be shown once. “Also recorded” adds a separate entry of the source.

Experiments:
[1] = test system: PDE4; settings: cited from earlier work
[2] = test system: AKT; test: AKT phosphorylation; format: in vivo, human; settings: 5 of 8 patients; roflumilast single agent, day 8 vs day 0, PBMC, western blot
[3] = Safety / adverse events; format: in vivo, human
Procedure, shortened: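 Ten patients received 21-day cycles of oral roflumilast 500 mcg daily. Prednisone 60 mg/m2 PO daily was added on days 8–14 of cycle 1 (maximum 100 mg daily) and on days 1–7 of later cycles. Incidence, severity, relationship and type of adverse events during treatment and follow-up were graded by NCI CTCAE version 4.03.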

[4] = test system: B cell lymphoma; settings: murine model of B cell lymphoma; cited from earlier work
[5] = test system: relapsed/refractory B cell malignancies; test: Clinical response and days in trial, phase Ib trial; format: in vivo, human; settings: roflumilast plus prednisone
Procedure, shortened: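 Cycles lasted 21 days, with oral roflumilast 500 mcg daily throughout. Prednisone 60 mg/m2 PO daily was given on days 8–14 in cycle 1 (maximum 100 mg daily) and on days 1–7 in later cycles. Response was scored by International Working Group revised criteria for each disease.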

[6] = test system: PI3K; test: PI3K activity; format: in vivo, human
[7] = roflumilast 500 mcg PO daily plus prednisone, 10 patients
[8] = individual patient (UPN, diagnosis in the row)
[9] = individual patient, PI3K/AKT non-suppressors
[10] = individual patient, PI3K/AKT suppressors

O=C(Nc1c(Cl)c[n+]([O-])cc1Cl)c1ccc(OC(F)F)c(OCC2CC2)c1 [roflumilast N-oxide]
IC50 for inhibition of PDE4 [1]: 0.8 ng/mL

O=C(Nc1c(Cl)cncc1Cl)c1ccc(OC(F)F)c(OCC2CC2)c1 [roflumilast]
samples with marked suppression of pAKT (T308) levels [2]: 62.5% | transitory episode of suicidal ideation, patients ([3]; UPN#10, end of first cycle, resolved upon cessation of study drug): One patient | transient ≥ grade 2 neutropenia, patients ([3]; roflumilast 500 mcg PO daily plus prednisone, 3 of 10 patients): 30% | grade 4 events [3, 7]: no grade 4 events | incidence of most common ≥Grade 2 treatment-related AEs (fatigue, anorexia, neutropenia), all causality [3, 7]: ≥ 25% | tolerability of treatment [3, 7]: generally well tolerated | IC50 for inhibition of PDE4 [1]: 0.3 ng/mL | survival [4]: improved | tumor burden [4]: significantly suppressed | partial response or stable disease, share of evaluable patients ([5]; 6 of nine evaluable patients): 66% | average days in trial, true PI3K/AKT suppressor profile ([5]; clinically evaluable patients): 156 days | average days in trial, without PI3K/AKT suppression ([5]; clinically evaluable patients): 91 days | days in trial, range, true PI3K/AKT suppressor profile ([5]; clinically evaluable patients): 49 to 315 days | days in trial, range, without PI3K/AKT suppression ([5]; clinically evaluable patients): 28 to 139 days | partial response or stable disease in PI3K/AKT suppressor group ([5]; four of five patients): 80% | Best response [5, 8]: Stable disease; also recorded: Withdrawn; also recorded: Progressed; also recorded: Partial response | days in trial (second figure of No of cycles/days in trial) [5, 8]: 4 / 105 days and 4 / 98 days and 1 / 29 days and 2 / 46 days and 8 / 190 days and 13 / 315 days and 2 / 49 days and 1 / 28 days and 5 / 139 days and 5 / 127 days | Best response [5, 9]: Stable disease; also recorded: Progressed | Days on trial [5, 9]: 139 days and 105 days and 29 days and 28 days | Best response [5, 10]: Stable disease; also recorded: Partial response; also recorded: Progressed | Days on trial [5, 10]: 190 days and 315 days and 49 days and 127 days and 98 days | patients with early progression (during first or second cycle) ([5]; of nine evaluable patients): 3 patients | days in trial until progression, death or withdrawn consent, range [5]: 28 to 315 days | median number of days in trial until progression, death or withdrawn consent [5]: 105 days | average days in trial, patients of Hispanic origin ([5]; p=0.08 vs non-Hispanic): 193 days | PI3K suppression in non-PI3K/AKT suppressors ([6]; n=4, no pAKT suppression, day 8 vs day 0, PBMC): < 25% | patients with significantly suppressed PI3K activity, number of evaluated ([6]; roflumilast 500 mcg PO daily single agent, day 8 vs day 0, PBMC): 7 of the 9 | patients evaluated with significantly suppressed PI3K activity ([6]; roflumilast as single agent, 7 days, PBMC): 77%
